According to paper PMC9291822 (British Journal of Clinical Pharmacology, 2021):
Like-named read-outs stand apart in the source and are kept apart here.

Key:
[1] = multiple dosing of capmatinib; cited from earlier work
[2] = format: in vivo, human; details: for AUCinf of metabolite, GM / AUCinf of metabolite, mean (SD) / AUClast of metabolite, GM / AUClast of metabolite, mean (SD) / Cmax of metabolite, GM / Cmax of metabolite, mean (SD) / Metabolite ratio of AUCinf, GM / Metabolite ratio of AUCinf, mean (SD) / Metabolite ratio of AUClast, GM / Metabolite ratio of AUClast, mean (SD) / Tmax of metabolite, median (range) / t½ of metabolite, GM / t½ of metabolite, mean (SD): after capmatinib single oral dose 200 mg
Procedure, shortened: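 Adults aged 18–75 with hepatic impairment (Child–Pugh A/B/C, also reclassified by NCI Organ Dysfunction Working Group criteria) or normal function, matched on age, weight and sex. Overnight fast (≥10 h), single oral 200 mg (2 × 100 mg tablets), fasting ≥4 h post-dose. Plasma sampled predose to 72 h; parent and metabolite measured by validated LC-MS/MS (LLOQ ~1.00 ng/mL). Noncompartmental analysis; GM ratios vs normal with 90% CIs.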

[3] = mild (n = 6), listed as M16 (CMN288)
[4] = moderate (n = 8), listed as M16 (CMN288)
[5] = normal (n = 9), listed as M16 (CMN288)
[6] = severe (n = 6), listed as M16 (CMN288)

For `CNC(=O)c1ccc(-c2nn3c(Cc4ccc5ncccc5c4)cnc3[nH]c2=O)cc1F` [CMN288], which “accumulation of metabolite after multiple dosing” value [1] is on record?
The value was “does not accumulate”.

And the “AUCinf of metabolite, GM” value ([2]; mild (n = 6))?
The value was 2190 ng·h/mL.

And the “AUCinf of metabolite, mean (SD)” value ([2]; mild (n = 6))?
The value was 2300 (691) ng × h/mL.

What about the “AUClast of metabolite, GM” value ([2]; mild (n = 6)) of the same compound?
Its value is 2150 ng·h/mL.

What about the “AUClast of metabolite, mean (SD)” value ([2]; mild (n = 6)) of the same compound?
The value was 2250 (677) ng × h/mL.

And the “Cmax of metabolite, GM” value ([2]; mild (n = 6))?
Its value is 423 ng/mL.

And the “Cmax of metabolite, mean (SD)” value ([2]; mild (n = 6))?
The value was 492 (272) ng/mL.

And the “Metabolite ratio of AUCinf, GM” value ([2]; mild (n = 6))?
The value was 0.440 (23.8) fold.

And the “Metabolite ratio of AUCinf, mean (SD)” value ([2]; mild (n = 6))?
Its value is 0.450 (0.0988) fold.

And the “Metabolite ratio of AUClast, GM” value ([2]; mild (n = 6))?
Its value is 0.437 (24.1) fold.

What about the “Metabolite ratio of AUClast, mean (SD)” value ([2]; mild (n = 6)) of the same compound?
Its value is 0.447 (0.100) fold.

And the “Tmax of metabolite, median (range)” value ([2]; mild (n = 6))?
Its value is 1.00 (1.00–2.00) h.

And the “t½ of metabolite, GM” value ([2]; mild (n = 6))?
Its value is 6.84 h.

What about the “t½ of metabolite, mean (SD)” value ([2]; mild (n = 6)) of the same compound?
Its value is 7.86 (5.49) h.

And the “Metabolite ratio of AUCinf, GM” value [2, 3]?
The value was 0.440 fold.

And the “Metabolite ratio of AUClast, GM” value [2, 3]?
Its value is 0.437 fold.

And the “AUCinf of metabolite, GM” value ([2]; moderate (n = 8))?
The value was 3400 ng·h/mL.

And the “AUCinf of metabolite, mean (SD)” value ([2]; moderate (n = 8))?
Its value is 3850 (2490) ng × h/mL.

What about the “AUClast of metabolite, GM” value ([2]; moderate (n = 8)) of the same compound?
The value was 3370 ng·h/mL.

What about the “AUClast of metabolite, mean (SD)” value ([2]; moderate (n = 8)) of the same compound?
Its value is 3830 (2490) ng × h/mL.

What about the “Cmax of metabolite, GM” value ([2]; moderate (n = 8)) of the same compound?
The value was 587 ng/mL.

What about the “Cmax of metabolite, mean (SD)” value ([2]; moderate (n = 8)) of the same compound?
Its value is 738 (645) ng/mL.

What about the “Metabolite ratio of AUCinf, GM” value ([2]; moderate (n = 8)) of the same compound?
The value was 0.573 (67.7) fold.

And the “Metabolite ratio of AUCinf, mean (SD)” value ([2]; moderate (n = 8))?
The value was 0.680 (0.443) fold.

What about the “Metabolite ratio of AUClast, GM” value ([2]; moderate (n = 8)) of the same compound?
The value was 0.573 (68.0) fold.

And the “Metabolite ratio of AUClast, mean (SD)” value ([2]; moderate (n = 8))?
The value was 0.680 (0.445) fold.

And the “Tmax of metabolite, median (range)” value ([2]; moderate (n = 8))?
Its value is 1.00 (1.00–3.00) h.

What about the “t½ of metabolite, GM” value ([2]; moderate (n = 8)) of the same compound?
Its value is 6.42 h.

And the “t½ of metabolite, mean (SD)” value ([2]; moderate (n = 8))?
The value was 7.32 (5.16) h.

What about the “Metabolite ratio of AUCinf, GM” value [2, 4] of the same compound?
Its value is 0.573 fold.

And the “Metabolite ratio of AUClast, GM” value [2, 4]?
The value was 0.573 fold.

And the “AUCinf of metabolite, GM” value ([2]; normal (n = 9))?
The value was 4560 ng·h/mL.

What about the “AUCinf of metabolite, mean (SD)” value ([2]; normal (n = 9)) of the same compound?
Its value is 4820 (1880) ng × h/mL.

What about the “AUClast of metabolite, GM” value ([2]; normal (n = 9)) of the same compound?
Its value is 4520 ng·h/mL.

What about the “AUClast of metabolite, mean (SD)” value ([2]; normal (n = 9)) of the same compound?
Its value is 4780 (1880) ng × h/mL.

What about the “Cmax of metabolite, GM” value ([2]; normal (n = 9)) of the same compound?
Its value is 1010 ng/mL.

And the “Cmax of metabolite, mean (SD)” value ([2]; normal (n = 9))?
The value was 1050 (328) ng/mL.

What about the “Metabolite ratio of AUCinf, GM” value ([2]; normal (n = 9)) of the same compound?
Its value is 0.704 (24.1) fold.

What about the “Metabolite ratio of AUCinf, mean (SD)” value ([2]; normal (n = 9)) of the same compound?
The value was 0.722 (0.181) fold.

What about the “Metabolite ratio of AUClast, GM” value ([2]; normal (n = 9)) of the same compound?
Its value is 0.702 (24.0) fold.

And the “Metabolite ratio of AUClast, mean (SD)” value ([2]; normal (n = 9))?
The value was 0.720 (0.180) fold.

What about the “Tmax of metabolite, median (range)” value ([2]; normal (n = 9)) of the same compound?
Its value is 1.50 (1.00–2.00) h.

What about the “t½ of metabolite, GM” value ([2]; normal (n = 9)) of the same compound?
The value was 9.96 h.

And the “t½ of metabolite, mean (SD)” value ([2]; normal (n = 9))?
The value was 11.4 (6.92) h.

What about the “Metabolite ratio of AUCinf, GM” value [2, 5] of the same compound?
Its value is 0.704 fold.

What about the “Metabolite ratio of AUClast, GM” value [2, 5] of the same compound?
The value was 0.702 fold.

What about the “AUCinf of metabolite, GM” value ([2]; severe (n = 6)) of the same compound?
The value was 2130 ng·h/mL.

And the “AUCinf of metabolite, mean (SD)” value ([2]; severe (n = 6))?
The value was 2350 (1200) ng × h/mL.

And the “AUClast of metabolite, GM” value ([2]; severe (n = 6))?
Its value is 2110 ng·h/mL.

And the “AUClast of metabolite, mean (SD)” value ([2]; severe (n = 6))?
Its value is 2330 (1210) ng × h/mL.

What about the “Cmax of metabolite, GM” value ([2]; severe (n = 6)) of the same compound?
The value was 262 ng/mL.

What about the “Cmax of metabolite, mean (SD)” value ([2]; severe (n = 6)) of the same compound?
The value was 287 (130) ng/mL.

What about the “Metabolite ratio of AUCinf, GM” value ([2]; severe (n = 6)) of the same compound?
The value was 0.266 (32.2) fold.

And the “Metabolite ratio of AUCinf, mean (SD)” value ([2]; severe (n = 6))?
The value was 0.276 (0.0802) fold.

What about the “Metabolite ratio of AUClast, GM” value ([2]; severe (n = 6)) of the same compound?
The value was 0.264 (32.2) fold.

And the “Metabolite ratio of AUClast, mean (SD)” value ([2]; severe (n = 6))?
The value was 0.274 (0.0795) fold.

And the “Tmax of metabolite, median (range)” value ([2]; severe (n = 6))?
The value was 3.00 (1.50–6.00) h.

And the “t½ of metabolite, GM” value ([2]; severe (n = 6))?
Its value is 5.87 h.

What about the “t½ of metabolite, mean (SD)” value ([2]; severe (n = 6)) of the same compound?
Its value is 5.93 (0.907) h.

What about the “Metabolite ratio of AUCinf, GM” value [2, 6] of the same compound?
Its value is 0.266 fold.

What about the “Metabolite ratio of AUClast, GM” value [2, 6] of the same compound?
Its value is 0.264 fold.

And the “decrease in metabolite GM AUCinf vs. normal group” value ([2]; mild group)?
Its value is 52.0%.

What about the “decrease in metabolite GM AUClast vs. normal group” value ([2]; mild group) of the same compound?
The value was 52.4%.

And the “decrease in metabolite GM Cmax vs. normal group” value ([2]; mild group)?
The value was 58.1%.

And the “decrease in metabolite GM t1/2 vs. normal group” value ([2]; mild group)?
Its value is 31.3%.

What about the “decrease in metabolite GM AUCinf vs. normal group” value ([2]; moderate group) of the same compound?
Its value is 25.4%.

What about the “decrease in metabolite GM AUClast vs. normal group” value ([2]; moderate group) of the same compound?
Its value is 25.4%.

And the “decrease in metabolite GM Cmax vs. normal group” value ([2]; moderate group)?
The value was 41.9%.

And the “decrease in metabolite GM t1/2 vs. normal group” value ([2]; moderate group)?
Its value is 35.5%.

What about the “decrease in metabolite GM AUCinf vs. normal group” value ([2]; severe group) of the same compound?
Its value is 53.3%.

What about the “decrease in metabolite GM AUClast vs. normal group” value ([2]; severe group) of the same compound?
The value was 53.3%.

And the “decrease in metabolite GM Cmax vs. normal group” value ([2]; severe group)?
The value was 74.1%.

What about the “decrease in metabolite GM t1/2 vs. normal group” value ([2]; severe group) of the same compound?
Its value is 41.1%.

And the “decrease in metabolite GM AUCinf and AUClast vs. normal hepatic function” value ([2]; the 3 hepatic impairment groups)?
The value was 25–53%.
